Screens: PubChem BioAssay, several laboratories
HIV Rev-RRE inh: HIV-1 Rev-RRE binding inhibitors, primary screen, biochemical, FRET, protein-RNA interaction. P05866. Rev peptide-RRE RNA binding. inhibition, % at 8 µM. 0.79% of 97,000 active;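 active means inhibition above the screen-wide mean plus 3 SD, cut at about 35% in these data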;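 further: 0% = median DMSO wells and 100% = median Neomycin B control wells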
Target sequence (P05866 whole entry, looked up): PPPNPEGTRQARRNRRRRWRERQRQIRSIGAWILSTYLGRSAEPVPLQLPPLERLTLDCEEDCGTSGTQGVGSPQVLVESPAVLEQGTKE
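assay system = Cy5-tagged RRE RNA duplex with fluorescein-tagged Rev peptide | incubation = 5 + 15 min at 25 °C | also added = labelled Rev peptide | measure = % inhibition of FRET ratio versus controls | benchmarks = DMSO wells as 0% and neomycin B wells as 100% inhibition | measured by = FRET fluorescence readout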
CYP2C19 act: human CYP2C19 activators, primary screen, biochemical, luminescence; Cytochrome P450 2C19 (Homo sapiens), P33261; recombinant CYP2C19, luciferin-H EGE luminescence; active compounds read high; 0 = fully inhibited enzyme, 1 = untreated enzyme; activation factor at 5 µM; 96,000 tested, under 10 active;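 active means activation factor of at least 2 at 5 µM in the primary screen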;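 further: 0 = wells with 2.5 mM tranylcypromine and 1 = vehicle-only wells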
Target sequence (P33261 whole entry, looked up): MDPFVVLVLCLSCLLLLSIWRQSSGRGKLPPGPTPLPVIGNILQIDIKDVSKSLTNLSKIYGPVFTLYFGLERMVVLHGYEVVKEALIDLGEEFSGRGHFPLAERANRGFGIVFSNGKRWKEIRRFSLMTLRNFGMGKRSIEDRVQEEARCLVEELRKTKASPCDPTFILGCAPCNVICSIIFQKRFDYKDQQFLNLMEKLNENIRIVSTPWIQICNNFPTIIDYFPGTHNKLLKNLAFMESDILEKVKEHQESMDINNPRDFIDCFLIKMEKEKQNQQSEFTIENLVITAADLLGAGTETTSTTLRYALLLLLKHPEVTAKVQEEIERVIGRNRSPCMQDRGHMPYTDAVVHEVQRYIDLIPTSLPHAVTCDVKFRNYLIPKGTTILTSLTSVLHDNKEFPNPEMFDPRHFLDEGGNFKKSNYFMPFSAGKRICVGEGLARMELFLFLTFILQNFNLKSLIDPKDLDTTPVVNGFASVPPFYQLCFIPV
Cav32 inh: Cav3.2 calcium influx blockers – cell-based, Fluo-4 calcium fluorescence, FDSS, MLSMR library, primary screen | Voltage-dependent T-type calcium channel subunit alpha-1H (Homo sapiens), O95180 | Cav3.2-expressing cells; active compounds read low | B-score at 10 µM | 4% of 100,000 active | AID 449739, 2010;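 active means single-dose well whose peak fluorescence ratio is a statistical outlier from its plate by either plate-standardised score or position-corrected B-score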
CYP2C9 inhib: blockers of cytochrome P450 2C9 activity – biochemical, luminescence, ADME assay, primary screen; P11712; CYP2C9 Supersomes, luciferin-H conversion; inhibition, % at 5 µM; 20% of 96,000 active; AID 777, 2007;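 active means blocking of liver enzyme CYP2C9 beyond about 50% at 5 µM, limit read from the data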
CYP2C19 inh: blockers of cytochrome P450 2C19 activity – biochemical, luminescence, ADME assay, primary screen | 21% of 96,000 active | inhibition, % at 5 µM | CYP2C19 Supersomes, luciferin-H EGE luminescence, 30 min;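 active means CYP2C19 inhibition above a set limit at 5 µM in the primary screen, cut at about 50% in these data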;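 further: plate controls were negative control wells for no effect and 2.5 mM tranylcypromine positive control for full effect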
CYP2C9 activ: human CYP2C9 activators, primary screen, biochemical, luminescence. recombinant CYP2C9, luciferin-H conversion; active compounds read high; factor 1 = untreated enzyme, 0 = blocked. activation factor at 5 µM. 1.4% of 96,000 active;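 active means activation factor of 2 or more for CYP2C9 at a 5 µM dose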;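 further: 0 = sulfaphenazole-blocked wells and 1 = vehicle-only wells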
* hit, by the source's call; x = no result given; [ ] = dose if it differs, or a comment. Most compounds without a hit are left out; they make up all but 27% or so of the library.

SMILES | HIV Rev-RRE inh | CYP2C19 act | Cav32 inh | CYP2C9 inhib | CYP2C19 inh | CYP2C9 activ
Cc1cccc(NC(=O)C2CCN(S(=O)(=O)c3cccc4cccnc34)CC2)n1 | 2 | 0.2 | 0.84 | -128 | 78* | 2.3*
CCCCNS(=O)(=O)c1ccc(OC)c(C)c1 | -1 | x | -1.2 | x | x | x
CCN(CC)c1ccc2c(c1)OC(N)=C(C#N)C2c1cccnc1 (stereo not given) | 121*[fluorescence artefact?] | 0.2 | -11* | 45 | 82* | 0.5
CCc1ccc(C(=O)NCc2cccs2)s1 | x | 0.2 | -0.57 | 45 | 80* | 0.5
O=C(COc1ccc(CO)cc1Cl)Nc1ccc(F)cc1 | 6 | 0.4 | 0.074 | 49 | 58* | 0.5
O=C(Nc1ccc2c(c1)OCO2)C1CCN(S(=O)(=O)Cc2ccccc2)CC1 | 0 | 0.5 | -0.0028 | 55* | 46 | 0.4
CC1CC(Nc2ccccc2)c2ccccc2N1C(=O)c1cccnc1 (stereo not given) | 1 | x | 0.2 | x | x | x
CC(Nc1ccc(Br)cc1)C(=O)N/N=C/c1ccccc1OCc1ccccc1 (stereo not given) | 9 | 0.1 | -3.3 | 95* | 89* | 0
COc1cccc(CNC(=O)C2CCCN(S(C)(=O)=O)C2)c1 (stereo not given) | x | 0.9 | -0.3 | 75* | 8 | 0.3
CC(C)(C)NS(=O)(=O)c1ccc(CCC(=O)N2CCCCC2)cc1 | -1 | 0.4 | 0.27 | 39 | 61* | 0.6
O=C(CCCCn1c(=O)c2ccccc2n(Cc2ccc(F)cc2)c1=O)NCc1ccco1 | 6 | 0.2 | x | 85* | 81* | 0.2
Cc1ccc(CNc2ccc(N3CCOCC3)cc2)s1 | 2 | 0.4 | 0.017 | 18 | 65* | 0.8
Cc1ccc(-n2c(SCC(=O)Nc3ccc4c(c3)OCO4)nnc2-c2cccs2)cc1 | -3 | 0.8 | -1.5 | 2 | 18 | 1
COC(=O)c1ccc(N2C(=O)CC(N(C)CCc3ccc(OC)c(OC)c3)C2=O)cc1 (stereo not given) | 1 | 0.4 | -0.044 | 54* | 62* | 0.5
CCCC(=O)C1=C(O)C(C(=O)OC)C(C)(C)CC1=N (stereo not given) | 1 | 0.8 | 0.48 | 40 | 23 | 0.6
c1ccc2c(c1)nnn2-c1ncnc2sc3c(c12)CCCC3 | 5 | 0.9 | -2.4 | -107 | 11 | 2.1*
COc1ccc(C(c2nnnn2CCc2ccccc2)N2CCN(C3CCCC3)CC2)cc1OC (stereo not given) | 5 | 1.1 | 0.59 | 12 | -8 | 0.9
O=C(NCc1ccccc1)c1noc2c1CCCC2 | x | 1 | 0.75 | -5 | 2 | 1.1
O=C(Cn1cc2c(n1)CCCC2)N1CCc2ccccc21 | x | 0.9 | -0.016 | 27 | 10 | 0.7
CC(C)(Oc1ccc(Cl)cc1)C(=O)NC1CCSC1=O (stereo not given) | 0 | x | 0.22 | x | x | x
CCN(CC)c1nc(OCCNC(=O)Nc2ccccc2)nc(N(CC)CC)n1 | -3 | 0.5 | -10* | 88* | 48 | 0.1
CC(=O)Nc1ccccc1-c1nc2ccc(C(=O)N3CCN(c4ccccc4)CC3)cc2[nH]c1=O | 0 | 0.9 | 1 | 41 | 13 | 0.6
O=C(OC(C(=O)NCC1CCCO1)c1ccc(F)cc1)c1cccs1 (stereo not given) | -1 | x | 1.3 | x | x | x
CCc1ccc2oc(-c3cc(N)cc(C)c3O)nc2c1 | 0 | 0 | -0.49 | 94* | 95* | 0.1
COc1ccc(N(CC(O)Cn2c3ccccc3c3ccccc32)S(=O)(=O)c2ccccc2)cc1 (stereo not given) | 2 | 0.2 | -0.39 | 70* | 83* | 0.3
SMILES | HIV Rev-RRE inh | CYP2C19 act | Cav32 inh | CYP2C9 inhib | CYP2C19 inh | CYP2C9 activ
COC(=O)c1ccccc1NC(=O)CSc1n[nH]c(CC(C)C)n1 | 0 | 0.1 | -0.079 | -50 | 86* | 1.5
O=C(NCCCN1CCOCC1)c1c(O)c2ccccc2[nH]c1=O | 4 | 1.1 | 2.2 | -10 | -10 | 1.1
CCOc1ccc(N=c2scc(-c3ccccc3)n2CCO)cc1 | -2 | 0.3 | 0.63 | 48 | 68* | 0.5
Cc1nc2ccccc2c2oc(C(=O)N3CCN(C(=O)c4ccco4)CC3)cc12 | x | 0.8 | 0.17 | 39 | 22 | 0.6
CC1(C)CC2(CCO1)OC(=O)CC2C(=O)NCc1ccccc1 (stereo not given) | 2 | 0.9 | 0.076 | -4 | 9 | 1
Cc1c(Cl)cccc1NC(=O)CN1C(=O)CSc2ncccc21 | 6 | 0.4 | -0.053 | -256 | 64* | 3.6*
CC(=O)Nc1ccc(S(=O)(=O)c2c(N)n(CCN3CCOCC3)c3nc4ccccc4nc23)cc1 | x | 1.1 | 0.088 | 23 | -7 | 0.8
COc1cc2c(cc1NC(=O)c1cc(-c3cccnc3)nc3ccc(C)cc13)oc1ccccc12 | 7 | 0.7 | -2.6 | 75* | 31 | 0.2
O=C(N1CCOCC1)N1CCN(C(=O)N2CCOCC2)CC1 | 5 | x | x | x | x | x
Cc1onc(-c2ccccc2Cl)c1C(=O)NCc1ccc2c(c1)cc(C)n2C | x | x | -6* | x | x | x
COc1ccc(OC)c2c1C(=O)c1ccccc1C2=O | 75*[fluorescence artefact?] | 0.9 | -8.9* | 18 | 7 | 0.8
COCc1c(C(=O)OCC(=O)N2c3ccccc3CC2C)oc2ccccc12 (stereo not given) | 3 | 0.5 | -1.6 | -8 | 53* | 1.1
COc1ccc(C2C(C(C)=O)=C(C)N=c3s/c(=C\c4ccco4)c(=O)n32)c(OC)c1 (stereo not given) | 11 | 0.5 | -1.1 | 78* | 53* | 0.2
O=C(Nc1ccc2nc3n(c(=O)c2c1)CCCCC3)c1ccccn1 | x | 0.9 | 0.032 | 53* | 14 | 0.5
Cc1cc(Cl)ccc1OCc1n[nH]c(=S)n1C1CCCCC1 | -2 | 0.2 | -0.74 | 96* | 81* | 0
CCCOc1ccc(N2CC(C(=O)Nc3ccccc3F)CC2=O)cc1 (stereo not given) | 1 | 1 | -2.1 | 41 | 3 | 0.6
COc1cc(OC)cc(C(=O)N2CCN=C2SCc2cccnc2)c1 | 5 | 0 | 0.008 | 90* | 100* | 0.1
CCC(c1nnc(SCC(=O)Nc2ccc(C(=O)Nc3ccccc3OC)cc2)o1)N(C)C (stereo not given) | 7 | 0.6 | -1.2 | -57 | 35 | 1.6
Cc1cc(=O)oc2cc(OCC(=O)N3CCc4ccccc4C3)ccc12 | 3 | 0.5 | 1 | 25 | 45 | 0.8
CCN(CC(=O)Nc1cccc(OC)c1)C(=O)c1ccc(C)s1 | 8 | 0.2 | 0.98 | 72* | 76* | 0.3
